Series [1] has as its system Plasmodium falciparum. Briefly: Antiplasmodial activity against chloroquine-sensitive asexual erythrocytic stage of Plasmodium falciparum NF54 assessed as […] lactate dehydrogenase assay. The format is functional, organism-based. Put shortly: (§1)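 Asexual erythrocytic P. falciparum kept in continuous culture (modified Trager–Jensen). Growth measured by parasite lactate dehydrogenase assay (modified Makler). Full dose-response: 10 twofold dilutions in complete medium from 10 μg/mL down to 0.02 μg/mL. Tested in triplicate on one occasion. Chloroquine and artesunate as references.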

The nature of series [2]: Antifungal activity against Rhodotorula bogoriensis MUCL 11796 by microdilution method. The format is functional. Put shortly: (§2)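 Broth microdilution: log2 dilution series made from stocks in 10% DMSO, diluted 1:5 in RPMI 1640 with glutamine and without bicarbonate. Equal volume of working inoculum added: 1 × 10^3 CFU/mL at 37 °C (C. albicans, A. flavus) or 1 × 10^5 CFU/mL at 20 °C (R. bogoriensis). Absorbance read at 530 nm. MIC taken as the concentration giving 50% growth inhibition versus 1% DMSO medium control. Amphotericin B as positive control.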

Series [3] has as its system Aspergillus flavus. Description: Antifungal activity against Aspergillus flavus IHEM 5785 by microdilution method. The format is functional. Put shortly:
as §2

The test system of series [4] is Candida albicans. Description: Antifungal activity against Candida albicans IHEM 374 at 600 ug/dish after 1 day by disk diffusion method. The conditions noted are these: 600 ug/dis. The format is functional, organism-based. The method, boiled down: (§3)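 Disk diffusion: strains subcultured on Sabouraud dextrose agar; inoculum of colonies (yeast) or mycelium plus spores (A. flavus) in sterile saline adjusted to 0.5 McFarland, swabbed onto Mueller-Hinton + GMB agar ([…], 0.5 μg/mL methylene blue). DMSO-dissolved compound applied to 6 mm paper disks and freeze-dried; 600 μg/dish in triplicate. Incubated at 37 °C for 1 day (C. albicans, A. flavus) or 20 °C for 4 days (R. bogoriensis). Nystatin disks as positive control, DMSO disks as negative control.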
For orientation: Agar diffusion results depend on both activity and mobility in agar.

Series [5] deals with Candida albicans. Description: Antifungal activity against Candida albicans IHEM 374 by microdilution method. The format is functional. Put shortly:
as §2
(In broth dilution the organism is exposed to a series of concentrations in liquid medium.)

Series [6] deals with Aspergillus flavus. Description: Antifungal activity against Aspergillus flavus IHEM 5785 at 600 ug/dish after 1 day by disk diffusion method. The series is classed as functional, organism-based. The conditions noted are these: 600 ug/dis. The method, boiled down:
as §3

Series [7] in a line: Antifungal activity against Rhodotorula bogoriensis MUCL 11796 at 600 ug/dish after 4 days by disk diffusion method. The series is classed as functional. The conditions noted are these: 600 ug/dis. The method, boiled down: as §3
The subject of series [8] is Plasmodium falciparum. Briefly: Antiplasmodial activity against chloroquine-resistant asexual erythrocytic stage of Plasmodium falciparum Dd2 assessed as […] lactate dehydrogenase assay. The series is classed as functional, organism-based. Put shortly:
as §1

Series [9] deals with Plasmodium falciparum. Briefly: Resistance index, ratio of IC50 for chloroquine-resistant asexual erythrocytic stage of Plasmodium falciparum Dd2 to IC50 for chloroquine-sensitive asexual erythrocytic stage of Plasmodium falciparum NF54. The format is functional. The method, boiled down:
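Resistance index calculated as IC50 against Dd2 divided by IC50 against NF54, both from the pLDH assay.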

A further series deals with CHO. Briefly: Cytotoxicity against CHO cells assessed as cell growth and survival after 48 hrs by MTT assay. The series is classed as cell-based. The note with it: Cricetulus griseus. The method, boiled down:
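CHO mammalian cells; growth and survival read by MTT assay. Samples diluted in complete medium using the same scheme as the emetine reference (tenfold serial dilutions, 6 concentrations). Emetine was the reference drug. IC50 obtained by non-linear dose-response curve fitting.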
In general terms: Tetrazolium dyes change colour on reduction, which living cells bring about.

Series [10] can be described thus: Selectivity index, ratio of IC50 for CHO cells to IC50 for chloroquine-sensitive asexual erythrocytic stage of Plasmodium falciparum NF54. The series is classed as toxicity, cell-based. The note with it: hamster; read-out: Ratio IC50. Put shortly:
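Selectivity index calculated as IC50 in CHO cells (MTT) divided by IC50 against NF54 (pLDH).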

The values that follow come from ChEMBL document CHEMBL3407490, “Synthesis of functionalized 3-, 5-, 6- and 8-aminoquinolines via intermediate (3-pyrrolin-1-yl)- and (2-oxopyrrolidin-1-yl)quinolines and evaluation of their antiplasmodial and antifungal activity” (Eur J Med Chem, 2015).

≈ marks a conversion by molar mass, not a printed value. Calls of active or inactive are those of the source. The rule behind the calls is not given here.

Consider `CC(C)(O)CCCNc1ccc2ncccc2c1`, for which, in the series with Plasmodium falciparum [1], the IC50 was above 40 µM.
Still for that read-out and setting: in the case of `Brc1c(Br)c(Br)n(-c2ccc3ncccc3c2Br)c1Br` it was above 15 µM; in that of `C1=CCN(c2cnc3ccccc3c2)C1`, above 50 µM.
For `CC(O)CCCNc1cnc2ccccc2c1` (stereo not drawn), the results for the minimal inhibitory concentration (MIC) (in series [2]; in the series on Aspergillus flavus [3]; in the series on Candida albicans [5]) were 300 µM (≈ 69.1 µg/mL), 100 µM (≈ 23 µg/mL) and 1100 µM (≈ 253 µg/mL), respectively. Further, the outcome (in the series with Candida albicans [4]; in the series with Aspergillus flavus [6]; in series [7]) was Active. For the same compound, the IC50 in the series on Plasmodium falciparum [1] is above 40 µM.
With `OCCCCNc1cccc2cccnc12`, the MIC came out at 40 µM (≈ 8.65 µg/mL) in series [2], 100 µM (≈ 21.6 µg/mL) in the series on Aspergillus flavus [3] and 1200 µM (≈ 260 µg/mL) with Candida albicans [5]. Besides, the outcome (with Candida albicans [4]; in the series on Aspergillus flavus [6]; in series [7]) was Active. For the same compound, the IC50 in the series with Plasmodium falciparum [1] was above 45 µM.
Take `C[C@H]1[C@H](OC(=O)CCC(=O)O)O[C@@H]2O[C@@]3(C)CC[C@H]4[C@H](C)CC[C@@H]1[C@@]24OO3` [ARTESUNATE]: the IC50 in the series with Plasmodium falciparum [8] was 0.011 µM. In the series with Plasmodium falciparum [9], the “Ratio IC50” value was found to be 2.2.
Turning to `CC1CCCN1c1cnc2ccccc2c1` (stereo not drawn), the IC50 with Plasmodium falciparum [1] is 31.1 µM.
With `Cc1nc2ccccc2cc1N1CCCC1C` (stereo not drawn), the half-inhibitory concentration (IC50) stood at 38 µM with Plasmodium falciparum [8], 294 µM with CHO and 13.3 µM in the series with Plasmodium falciparum [1]. Moreover, the “Ratio IC50” value in the series on Plasmodium falciparum [9] came to 2.9. Besides, in [10], the selectivity ratio was determined as 22.
As to `CC(O)CCCNc1cccc2ncccc12` (stereo not drawn), the IC50 in the series with Plasmodium falciparum [1] was found to be 32.6 µM.
Still for that read-out and setting: in the case of `c1ccc2ncc(N3CCCC3)cc2c1` it was above 50 µM; in that of `O=C1CCCN1c1cnc2ccccc2c1`, above 45 µM.
For the compound `CC(C)(O)CCCNc1cccc2ncccc12`, the MIC in series [2] worked out at 20 µM (≈ 4.89 µg/mL); against Aspergillus flavus [3], 300 µM (≈ 73.3 µg/mL); against Candida albicans [5], 2000 µM (≈ 489 µg/mL). The result (in the series on Candida albicans [4]; with Aspergillus flavus [6]; in [7]) was Active. In addition, the concentration for half-maximal inhibition (IC50) in the series with Plasmodium falciparum [1] was 28.2 µM.
As to `OCCCCNc1cccc2ncccc12`, the figures for the IC50 in the series with Plasmodium falciparum [8], in the series on CHO and in the series on Plasmodium falciparum [1] were 49 µM, above 100 µM and 19.9 µM, respectively. The “Ratio IC50” value in the series on Plasmodium falciparum [9] came out at 2.5. In addition, the selectivity ratio in [10] is 23.
In the case of `c1cc(N2CCCC2)c2cccnc2c1`, in the series with Plasmodium falciparum [1], the concentration for half-maximal inhibition (IC50) was above 50 µM.
With `CC[C@H]1CN2CCc3cc(OC)c(OC)cc3[C@@H]2C[C@@H]1C[C@H]1NCCc2cc(OC)c(OC)cc21` [EMETINE], the IC50 in the series on CHO amounted to 0.125 µM.
Take `CC1CCCN1c1cccc2ncccc12` (stereo not drawn): in the series on Plasmodium falciparum [1], the IC50 is above 45 µM.
With `CC1CCCN1c1ccc2ncccc2c1` (stereo not drawn), the IC50 in the series with Plasmodium falciparum [1] turned out to be 41.9 µM.
As to `O=C1CCCN1c1cccc2ncccc12`, the IC50 with Plasmodium falciparum [1] was above 45 µM.
Regarding `c1cnc2ccc(N3CCCC3)cc2c1`, the IC50 in the series on Plasmodium falciparum [1] is above 50 µM.
Take `C[C@@H]1[C@H](O)[C@@H](C)/C=C/C=C/C=C/C=C/C=C/C=C/C=C/[C@H](O[C@@H]2O[C@H](C)[C@@H](O)[C@H](N)[C@@H]2O)C[C@@H]2O[C@](O)(C[C@@H](O)C[C@@H](O)[C@H](O)CC[C@@H](O)C[C@@H](O)CC(=O)O[C@H]1C)C[C@H](O)[C@H]2C(=O)O` [AMPHOTERICIN B]: the results for the MIC (in [2]; in the series with Aspergillus flavus [3]; in the series on Candida albicans [5]) were below 0.2 µM, 30 µM (≈ 27.7 µg/mL) and below 0.2 µM, respectively.
As for `CC(C)(O)CCCNc1cccc2cccnc12`, the MIC in series [2] amounted to 30 µM (≈ 7.33 µg/mL); against Aspergillus flavus [3], 60 µM (≈ 14.7 µg/mL); against Candida albicans [5], 1000 µM (≈ 244 µg/mL). Also, the result (with Candida albicans [4]; with Aspergillus flavus [6]; in [7]) was Active. For the same compound, the IC50 in the series on Plasmodium falciparum [1] is above 40 µM.
As to `OCCCCNc1cnc2ccccc2c1`, in the series with Plasmodium falciparum [1], the IC50 is above 45 µM.
As to `O=C1CCCN1c1cccc2cccnc12`, in the series with Plasmodium falciparum [1], the IC50 was above 45 µM.
Still for that read-out and setting: in the case of `Cc1nc2ccccc2cc1NCCCC(C)(C)O` it was above 35 µM; in that of `C1=CCN(c2cccc3cccnc23)C1`, above 50 µM.
For the compound `OCCCCNc1ccc2ncccc2c1`, the MIC came to 1200 µM (≈ 260 µg/mL) in [2], 10 µM (≈ 2.16 µg/mL) against Aspergillus flavus [3] and 1200 µM (≈ 260 µg/mL) against Candida albicans [5]. Also, the result (with Candida albicans [4]; in the series with Aspergillus flavus [6]; in series [7]) was Active. The IC50 with Plasmodium falciparum [1] is above 45 µM.
Take `O=C1CCCN1c1ccc2ncccc2c1`: the IC50 in the series with Plasmodium falciparum [1] is above 45 µM.
Regarding `CC(O)CCCNc1ccc2ncccc2c1` (stereo not drawn), the MIC in series [2] worked out at 1100 µM (≈ 253 µg/mL); against Aspergillus flavus [3], 300 µM (≈ 69.1 µg/mL); against Candida albicans [5], 1100 µM (≈ 253 µg/mL). The outcome (in the series with Candida albicans [4]; in the series with Aspergillus flavus [6]; in [7]) was Active. Also, in the series on Plasmodium falciparum [1], the IC50 was above 40 µM.
Consider `C1=CCN(c2ccc3ncccc3c2)C1`, for which the IC50 in the series on Plasmodium falciparum [1] is above 50 µM.
The same measure, in the same setting: with `C1=CCN(c2cccc3ncccc23)C1` the figure was above 50 µM; with `Cc1nc2ccccc2cc1NCCCC(C)O` (stereo not drawn), above 40 µM.

What is called IC50 is the concentration that gives 50% inhibition. Usually MIC stands for the least concentration at which growth counts as inhibited. A higher MIC goes with a need for much substance.
